In brackets after ≈: the same amount, converted by molar mass.
Legend:
Assay type in all cases: functional
[1] = test system: Staphylococcus aureus; assay: Antibacterial activity against methicillin-resistant Staphylococcus aureus N315 by microbroth dilution method
Outline: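 Minimum inhibitory concentration against MRSA N315 determined by micro broth dilution in microdilution plates.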

[2] = test system: Enterococcus faecalis; assay: Antibacterial activity against Enterococcus faecalis by microbroth dilution method
[3] = test system: Staphylococcus aureus; assay: Antibacterial activity against Staphylococcus aureus by microbroth dilution method
[4] = test system: Staphylococcus aureus; assay: Antibacterial activity against Staphylococcus aureus ATCC 25923 by microbroth dilution method
[5] = test system: Staphylococcus aureus; assay: Antibacterial activity against Staphylococcus aureus ATCC 29213 by microbroth dilution method
[6] = test system: Klebsiella pneumoniae; assay: Antibacterial activity against Klebsiella pneumonia by microbroth dilution method
[7] = test system: Escherichia coli; assay: Antibacterial activity against Escherichia coli by microbroth dilution method
[8] = test system: Pseudomonas aeruginosa; assay: Antibacterial activity against Pseudomonas aeruginosa by microbroth dilution method
[9] = test system: Acinetobacter baumannii; assay: Antibacterial activity against Acinetobacter baumannii by microbroth dilution method
[10] = test system: Pseudomonas aeruginosa; assay: Antibacterial activity against Pseudomonas aeruginosa ATCC 27853 by microbroth dilution method
[11] = test system: Escherichia coli; assay: Antibacterial activity against Escherichia coli ATCC 25922 by microbroth dilution method
[12] = test system: Staphylococcus aureus; assay: (§1) Potentiation of (Z)-4-((bis(2-hydroxyethyl)amino)methyl)-7-((1-(4-methoxyphenyl)-3-oxo-3-(thiazol-2-yl)prop-1-en-2-yl)oxy)-2H-chromen-2-one-induced antibacterial activity against methicillin resistant Staphylococcus aureus N315 assessed as (Z)-4-((bis(2-hydroxyethyl)amino)methyl)-7-((1-(4-methoxyphenyl)-3-oxo-3-(thiazol-2-yl)prop-1-en-2-yl)oxy)-2H-chromen-2-one MIC
[13] = test system: Enterococcus faecalis; assay: as §1, with “Enterococcus faecalis” for “methicillin resistant Staphylococcus aureus N315”
[14] = test system: Klebsiella pneumoniae; assay: Potentiation of(Z)-4-((bis(2-hydroxyethyl)amino)methyl)-7-((1-(4-methoxyphenyl)-3-oxo-3-(thiazol-2-yl)prop-1-en-2-yl)oxy)-2H-chromen-2-one-induced antibacterial activity against Klebsiella pneumoniae assessed as (Z)-4-((bis(2-hydroxyethyl)amino)methyl)-7-((1-(4-methoxyphenyl)-3-oxo-3-(thiazol-2-yl)prop-1-en-2-yl)oxy)-2H-chromen-2-one MIC
[15] = test system: Escherichia coli; assay: as §1, with “Escherichia coli” for “methicillin resistant Staphylococcus aureus N315”

O=C(/C(=C/c1ccc(Cl)cc1)Oc1ccc2c(CN(CCO)CCO)cc(=O)oc2c1)c1nccs1
MIC [1]: 121 µM (≈ 63.8 µg/mL) | MIC [2]: 243 µM (≈ 128 µg/mL) | MIC [3]: 243 µM (≈ 128 µg/mL) | MIC [4]: 243 µM (≈ 128 µg/mL) | MIC [5]: 243 µM (≈ 128 µg/mL) | MIC [6]: 486 µM (≈ 256 µg/mL) | MIC [7]: 486 µM (≈ 256 µg/mL) | MIC [8]: 61 µM (≈ 32.1 µg/mL) | MIC [9]: 243 µM (≈ 128 µg/mL) | MIC [10]: 243 µM (≈ 128 µg/mL) | MIC [11]: 486 µM (≈ 256 µg/mL)

O=C(COc1ccc2c(CN(CCO)CCO)cc(=O)oc2c1)c1nccs1
MIC [1]: 20 µM (≈ 8.09 µg/mL) | MIC [2]: 316 µM (≈ 128 µg/mL) | MIC [3]: 316 µM (≈ 128 µg/mL) | MIC [4]: 633 µM (≈ 256 µg/mL) | MIC [5]: 1270 µM (≈ 512 µg/mL) | MIC [6]: 316 µM (≈ 128 µg/mL) | MIC [7]: 316 µM (≈ 128 µg/mL) | MIC [8]: 633 µM (≈ 256 µg/mL) | MIC [9]: 633 µM (≈ 256 µg/mL) | MIC [10]: 1270 µM (≈ 512 µg/mL) | MIC [11]: 633 µM (≈ 256 µg/mL)

O=C(/C(=C/c1ccccc1Cl)Oc1ccc2c(CN(CCO)CCO)cc(=O)oc2c1)c1nccs1
MIC [1]: 61 µM (≈ 32.1 µg/mL) | MIC [2]: 121 µM (≈ 63.8 µg/mL) | MIC [3]: 121 µM (≈ 63.8 µg/mL) | MIC [4]: 486 µM (≈ 256 µg/mL) | MIC [5]: 486 µM (≈ 256 µg/mL) | MIC [6]: 972 µM (≈ 512 µg/mL) | MIC [7]: 972 µM (≈ 512 µg/mL) | MIC [8]: 486 µM (≈ 256 µg/mL) | MIC [9]: 486 µM (≈ 256 µg/mL) | MIC [10]: 243 µM (≈ 128 µg/mL) | MIC [11]: 243 µM (≈ 128 µg/mL)

CCn1cc(C(=O)O)c(=O)c2cc(F)c(N3CCNCC3)cc21 [NORFLOXACIN]
MIC [1]: 25 µM (≈ 7.98 µg/mL) | MIC [2]: 25 µM (≈ 7.98 µg/mL) | MIC [3]: 6 µM (≈ 1.92 µg/mL) | MIC [4]: 3 µM (≈ 0.958 µg/mL) | MIC [5]: 6 µM (≈ 1.92 µg/mL) | MIC [6]: 13 µM (≈ 4.15 µg/mL) | MIC [7]: 50 µM (≈ 16 µg/mL) | MIC [8]: 25 µM (≈ 7.98 µg/mL) | MIC [9]: 25 µM (≈ 7.98 µg/mL) | MIC [10]: 3 µM (≈ 0.958 µg/mL) | MIC [11]: 25 µM (≈ 7.98 µg/mL) | MIC [12]: 0.781 10^-3mM | MIC [13]: 0.781 10^-3mM | MIC [14]: 0.203 10^-3mM | MIC [15]: 0.781 10^-3mM

CCn1cc(/C=C(\Oc2ccc3c(CN(CCO)CCO)cc(=O)oc3c2)C(=O)c2nccs2)c2ccccc21
MIC [1]: 114 µM (≈ 63.8 µg/mL) | MIC [2]: 14 µM (≈ 7.84 µg/mL) | MIC [3]: 29 µM (≈ 16.2 µg/mL) | MIC [4]: 7 µM (≈ 3.92 µg/mL) | MIC [5]: 57 µM (≈ 31.9 µg/mL) | MIC [6]: 229 µM (≈ 128 µg/mL) | MIC [7]: 229 µM (≈ 128 µg/mL) | MIC [8]: 114 µM (≈ 63.8 µg/mL) | MIC [9]: 57 µM (≈ 31.9 µg/mL) | MIC [10]: 57 µM (≈ 31.9 µg/mL) | MIC [11]: 229 µM (≈ 128 µg/mL)

O=C(/C(=C/c1c[nH]c2cc(Cl)ccc12)Oc1ccc2c(CN(CCO)CCO)cc(=O)oc2c1)c1nccs1
MIC [1]: 57 µM (≈ 32.3 µg/mL) | MIC [2]: 57 µM (≈ 32.3 µg/mL) | MIC [3]: 113 µM (≈ 64 µg/mL) | MIC [4]: 57 µM (≈ 32.3 µg/mL) | MIC [5]: 57 µM (≈ 32.3 µg/mL) | MIC [6]: 57 µM (≈ 32.3 µg/mL) | MIC [7]: 226 µM (≈ 128 µg/mL) | MIC [8]: 226 µM (≈ 128 µg/mL) | MIC [9]: 113 µM (≈ 64 µg/mL) | MIC [10]: 113 µM (≈ 64 µg/mL) | MIC [11]: 226 µM (≈ 128 µg/mL)

O=C(/C(=C/c1ccc(F)cc1)Oc1ccc2c(CN(CCO)CCO)cc(=O)oc2c1)c1nccs1
MIC [1]: 125 µM (≈ 63.8 µg/mL) | MIC [2]: 125 µM (≈ 63.8 µg/mL) | MIC [3]: 125 µM (≈ 63.8 µg/mL) | MIC [4]: 251 µM (≈ 128 µg/mL) | MIC [5]: 251 µM (≈ 128 µg/mL) | MIC [6]: 251 µM (≈ 128 µg/mL) | MIC [7]: 1000 µM (≈ 512 µg/mL) | MIC [8]: 1000 µM (≈ 512 µg/mL) | MIC [9]: 251 µM (≈ 128 µg/mL) | MIC [10]: 251 µM (≈ 128 µg/mL) | MIC [11]: 251 µM (≈ 128 µg/mL)

— ChEMBL document CHEMBL4823277, “Novel chalcone-conjugated, multi-flexible end-group coumarin thiazole hybrids as potential antibacterial repressors against methicillin-resistant Staphylococcus aureus” (Eur J Med Chem, 2021)
